In ChEMBL document CHEMBL3232782, “1,2,3,4,8,9,10,11-octahydrobenzo[j]phenanthridine-7,12-diones as new leads against Mycobacterium tuberculosis” (J Med Chem, 2014):
Values after ≈ are worked out from the molar mass of the structure shown.

System: Mycobacterium tuberculosis variant bovis
Experiment: Antimycobacterial activity against Mycobacterium bovis AN5 expressing luciferase assessed as growth inhibition after 6 days by luminometry
Assay type: functional
Settings: AN5, 144 h
In short: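 Strains carried pSMT1 luxAB reporter plasmid. DMSO stocks 10 mM, serially diluted in 7H9 + 10% FCS, triplicate wells. Filtered bacterial suspension at 50 000 RLU/mL. Luminescence read after 6 days using 1% n-decanal substrate. […] Growth temperatures: M.tb 37 °C; M. avium and M. bovis 39 °C.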

In order of rising MIC:
1. NNC(=O)c1ccncc1 [ISONIAZID]  0.08 µM (≈ 0.011 µg/mL)
2. CCOC(=O)C1CCc2ncc3c(c2C1)C(=O)C1=C(C3=O)C2CCC1C2 (centres undefined)  0.09 µM (≈ 0.0316 µg/mL)
3. CCOC(=O)C1CCc2ncc3c(c2C1)C(=O)C1=C(C3=O)C2CCC1CC2 (centres undefined)  0.57 µM (≈ 0.208 µg/mL)
4. CC(C)(C)C1CCc2ncc3c(c2C1)C(=O)C1=C(C3=O)C2CCC1C2 (centres undefined)  0.78 µM (≈ 0.262 µg/mL)
